According to ChEMBL document CHEMBL5303300, “EUbOPEN Chemogenomics Library - Multiplex” (2023):
Several values for one entry are separate records, joined by “and”; a condition that tells them apart may be missing. Equal entries are not always repeated.

What was measured:
[1] = system: Fibroblast; assay: Multiplex assay against human fibroblast; assay type: toxicity, cell-based; details: number of replicates 2
Outline: (§1)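 Live cells were stained at seeding with Hoechst33342, BioTracker Green Microtubule Cytoskeleton Dye, MitoTracker Red and Annexin V Alexa Fluor 680, then imaged on a CQ1 microscope at 37°C and 5% CO2 after compound addition. CellPathfinder machine-learning gating split cells into Hoechst high-intensity objects or normal cells. Normal cells were split into healthy, pyknosed or fragmented nuclei, and pyknosed cells into mitotic or apoptotic. Tubulin, mitochondrial-mass and membrane-permeability phenotypes are per cents of healthy-nucleus cells.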

[2] = system: HEK-293T; assay: Multiplex assay against HEK293T; assay type: toxicity, cell-based; details: human, number of replicates 2; outline: as §1
[3] = 12 h, 1 µM, compound concentration 1 uM
[4] = 12 h, 10 µM, compound concentration 10 uM
[5] = 24 h, 1 µM, compound concentration 1 uM
[6] = 24 h, 10 µM, compound concentration 10 uM
[7] = 48 h, 1 µM, compound concentration 1 uM
[8] = 48 h, 10 µM, compound concentration 10 uM

Cn1cc(-c2ccc(N(C(=O)NCc3ccccc3)[C@H]3CC[C@H](Nc4ccc(C#N)cn4)CC3)cc2)ccc1=O
Population Apoptotic (%) [1, 3]: 46% | Population Fragmented Nuclei (%) [1, 3]: 8% and 18% | Population Healthy Nuclei (%) [1, 3]: 72% and 60% | Population Hoechst High Intensity Objects (%) [1, 3]: 0% | Population Membrane Permeable-Phenotype (%) [1, 3]: 6% | Population Mitochondria Different-Phenotype (%) [1, 3]: 1% and 2% | Population Mitotic Cells (%) [1, 3]: 53% | Population Normal (%) [1, 3]: 100% | Population Pyknosed Nuclei (%) [1, 3]: 19% and 21% | Population Tubulin-Different-Phenotype (%) [1, 3]: 9% and 11% | Total Cell Count [1, 3]: 155 and 181 | Population Apoptotic (%) [1, 4]: 39% and 40% | Population Fragmented Nuclei (%) [1, 4]: 8% and 9% | Population Healthy Nuclei (%) [1, 4]: 55% and 72% | Population Hoechst High Intensity Objects (%) [1, 4]: 0% | Population Membrane Permeable-Phenotype (%) [1, 4]: 16% and 14% | Population Mitochondria Different-Phenotype (%) [1, 4]: 3% | Population Mitotic Cells (%) [1, 4]: 60% and 59% | Population Normal (%) [1, 4]: 99% | Population Pyknosed Nuclei (%) [1, 4]: 36% and 18% | Population Tubulin-Different-Phenotype (%) [1, 4]: 75% and 55% | Total Cell Count [1, 4]: 249 and 273 | Population Apoptotic (%) [1, 5]: 38% and 48% | Population Fragmented Nuclei (%) [1, 5]: 12% and 15% | Population Healthy Nuclei (%) [1, 5]: 73% and 64% | Population Hoechst High Intensity Objects (%) [1, 5]: 0% | Population Membrane Permeable-Phenotype (%) [1, 5]: 4% and 7% | Population Mitochondria Different-Phenotype (%) [1, 5]: 0% and 1% | Population Mitotic Cells (%) [1, 5]: 61% and 51% | Population Normal (%) [1, 5]: 99% | Population Pyknosed Nuclei (%) [1, 5]: 14% and 20% | Population Tubulin-Different-Phenotype (%) [1, 5]: 11% | Total Cell Count [1, 5]: 149 and 180 | Population Apoptotic (%) [1, 6]: 54% and 81% | Population Fragmented Nuclei (%) [1, 6]: 10% | Population Healthy Nuclei (%) [1, 6]: 44% and 47% | Population Hoechst High Intensity Objects (%) [1, 6]: 0% | Population Membrane Permeable-Phenotype (%) [1, 6]: 18% | Population Mitochondria Different-Phenotype (%) [1, 6]: 7% and 5% | Population Mitotic Cells (%) [1, 6]: 45% and 18% | Population Normal (%) [1, 6]: 99% | Population Pyknosed Nuclei (%) [1, 6]: 44% and 42% | Population Tubulin-Different-Phenotype (%) [1, 6]: 79% and 63% | Total Cell Count [1, 6]: 231 and 271 | Population Apoptotic (%) [1, 7]: 76% and 60% | Population Fragmented Nuclei (%) [1, 7]: 17% and 16% | Population Healthy Nuclei (%) [1, 7]: 68% | Population Hoechst High Intensity Objects (%) [1, 7]: 0% | Population Membrane Permeable-Phenotype (%) [1, 7]: 5% and 2% | Population Mitochondria Different-Phenotype (%) [1, 7]: 0% | Population Mitotic Cells (%) [1, 7]: 23% and 39% | Population Normal (%) [1, 7]: 100% | Population Pyknosed Nuclei (%) [1, 7]: 13% and 15% | Population Tubulin-Different-Phenotype (%) [1, 7]: 8% and 5% | Total Cell Count [1, 7]: 154 and 186 | Population Apoptotic (%) [1, 8]: 71% and 83% | Population Fragmented Nuclei (%) [1, 8]: 8% and 15% | Population Healthy Nuclei (%) [1, 8]: 36% and 28% | Population Hoechst High Intensity Objects (%) [1, 8]: 0% and 1% | Population Membrane Permeable-Phenotype (%) [1, 8]: 26% and 22% | Population Mitochondria Different-Phenotype (%) [1, 8]: 8% and 2% | Population Mitotic Cells (%) [1, 8]: 28% and 16% | Population Normal (%) [1, 8]: 99% and 98% | Population Pyknosed Nuclei (%) [1, 8]: 54% and 56% | Population Tubulin-Different-Phenotype (%) [1, 8]: 78% and 65% | Total Cell Count [1, 8]: 233 and 237 | Population Apoptotic (%) [2, 3]: 40% and 44% | Population Fragmented Nuclei (%) [2, 3]: 3% and 2% | Population Healthy Nuclei (%) [2, 3]: 83% and 84% | Population Hoechst High Intensity Objects (%) [2, 3]: 5% | Population Membrane Permeable-Phenotype (%) [2, 3]: 2% and 3% | Population Mitochondria Different-Phenotype (%) [2, 3]: 19% and 9% | Population Mitotic Cells (%) [2, 3]: 59% and 55% | Population Normal (%) [2, 3]: 94% | Population Pyknosed Nuclei (%) [2, 3]: 12% | Population Tubulin-Different-Phenotype (%) [2, 3]: 52% and 40% | Total Cell Count [2, 3]: 571 and 680 | Population Apoptotic (%) [2, 4]: 52% and 47% | Population Fragmented Nuclei (%) [2, 4]: 12% and 6% | Population Healthy Nuclei (%) [2, 4]: 71% and 78% | Population Hoechst High Intensity Objects (%) [2, 4]: 8% and 10% | Population Membrane Permeable-Phenotype (%) [2, 4]: 8% and 3% | Population Mitochondria Different-Phenotype (%) [2, 4]: 54% and 57% | Population Mitotic Cells (%) [2, 4]: 47% and 52% | Population Normal (%) [2, 4]: 91% and 89% | Population Pyknosed Nuclei (%) [2, 4]: 16% and 15% | Population Tubulin-Different-Phenotype (%) [2, 4]: 92% and 93% | Total Cell Count [2, 4]: 474 and 388 | Population Apoptotic (%) [2, 5]: 35% and 31% | Population Fragmented Nuclei (%) [2, 5]: 5% and 4% | Population Healthy Nuclei (%) [2, 5]: 86% | Population Hoechst High Intensity Objects (%) [2, 5]: 8% and 6% | Population Membrane Permeable-Phenotype (%) [2, 5]: 2% and 5% | Population Mitochondria Different-Phenotype (%) [2, 5]: 5% and 4%
